Key:
[1] = Displacement of [3H]-DTG from sigma 2 receptor in rat liver membrane after 30 mins by radioligand binding assay; format: cell membranes
Outline: (§1)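 […] (30 Ci/mmol) radioligand binding per Matsumoto et al. IC50 taken from six to nine drug concentrations, in two or three experiments with duplicate samples. Ki obtained by non-linear curve fitting. Tested as hydrochloride salts.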

[2] = biological target: Sigma non-opioid intracellular receptor 1 (Cavia porcellus, UniProt Q60492); experiment: Displacement of [3H]-pentazocine from sigma 1 receptor in guinea pig brain after 30 mins by radioligand binding assay
Sequence of Sigma non-opioid intracellular receptor 1 (Q60492 whole entry): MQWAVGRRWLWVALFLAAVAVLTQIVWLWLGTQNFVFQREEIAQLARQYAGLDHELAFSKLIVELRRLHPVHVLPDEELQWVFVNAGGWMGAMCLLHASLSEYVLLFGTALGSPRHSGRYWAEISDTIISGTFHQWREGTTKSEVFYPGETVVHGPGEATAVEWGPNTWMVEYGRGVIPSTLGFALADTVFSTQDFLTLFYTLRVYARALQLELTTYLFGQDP

[3] = Inhibition of P-gp in dog MDCK-MDR1 cells by calcein-AM assay; format: cell-based, Canis lupus familiaris
Outline: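 MDCK-MDR1 cells overexpressing P-gp, grown in DMEM high glucose with 10% FBS and 2 mM glutamine at 37 °C under 5% CO2. Seeded at 50,000 cells/well and left overnight to confluence. Compound added for 30 min at 37 °C, then calcein-AM (final 2.5 µM in PBS) for 30 min. Wells washed with ice-cold PBS. Fluorescence read at 485/535 nm. EC50 from % increase over untreated basal versus log dose.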

[4] = Selectivity ratio of Ki for sigma 1 receptor in guinea pig brain to Ki for sigma 2 receptor in rat liver membrane; format: cell membranes
[5] = Lipophilicity, log D of the compound at pH 7.4; format: physicochemical; settings: buffer
Outline: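 LogD calculated for compounds at pH 7.4.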

[6] = species on record: Rattus norvegicus; experiment: Displacement of [3H]-DTG from sigma 2 receptor in rat liver membrane at […] after 30 mins by radioligand binding assay; format: cell membranes; outline: as §1

With `COc1cc(Br)cc(C(=O)NCCCN2CCN(C3CCCCC3)CC2)c1OC` the Ki [1] was 21.2 nM, the Ki [2] was 25.8 nM and the EC50 [3] was 2700 nM. The Ratio Ki [4] was 1.2 and the logD [5] was 2.43.

For `COc1cc(Br)c(C(=O)NCCCN2CCc3cc(OC)c(OC)cc3C2)cc1OC`, the Ki [1] was 50.9 nM, the Ki [2] was 2570 nM and the EC50 [3] was 45000 nM. The Ratio Ki [4] was 50 and the logD [5] was 2.89.

Work on `COc1cc2c(cc1OC)CN(CCCN1CCc3ccccc3C1=O)CC2` yielded a Ki [1] of 4.84 nM, a Ki [2] of 709 nM and an EC50 [3] of 12000 nM. The Ratio Ki [4] was 147 and the logD [5] was 2.25.

`COc1cc2c(cc1OC)CN(CCCCNC(=O)c1cc(C)ccc1OC)CC2` gave a Ki [1] of 8.68 nM, a Ki [2] of 2150 nM and an EC50 [3] of 1600 nM. The Ratio Ki [4] was 247 and the logD [5] was 2.83.

With `COc1cc(Br)c(C(=O)NCCCN2CCN(C3CCCCC3)CC2)cc1OC` the Ki [1] was 467 nM, the Ki [2] was 268 nM and the EC50 [3] was 45000 nM. The Ratio Ki [4] was 0.6 and the logD [5] was 2.11.

Work on `COc1cc2c(cc1OC)CN(CCCNC(=O)c1cc(Br)cc(OC)c1OC)CC2` yielded a Ki [1] of 12.9 nM, a Ki [2] of 4400 nM and an EC50 [3] of 2500 nM. It also gave a Ratio Ki [4] of 341 and a logD [5] of 3.22.

`COc1cccc2c1CCCC2CCCN1CCN(C2CCCCC2)CC1` (stereo not drawn) gave a Ki [1] of 0.68 nM, an EC50 [3] of 3000 nM and a logD [5] of 3.75.

`COc1cc2c(cc1OC)CN(CCCC1CCCc3c(OC)cccc31)CC2` (stereo not drawn) gave a Ki [2] of 151 nM, an EC50 [3] of 1100 nM and an Activity [6] of 96%. It also gave a logD [5] of 4.33.

`Cc1ccccc1NC(=N)Nc1ccccc1C` [DITOLYLGUANIDINE] gave a Ki [1] of 26.3 nM.

`COc1ccc(C)cc1C(=O)NCCCN1CCN(C2CCCCC2)CC1` gave a Ki [1] of 26.1 nM, a Ki [2] of 45.5 nM and an EC50 [3] of 8600 nM. For the same compound, the Ratio Ki [4] was 1.7 and the logD [5] was 1.94.

For `COc1cc2c(cc1OC)CN(CCCNC(=O)c1cc(C)ccc1OC)CC2`, the Ki [1] was 2.63 nM, the Ki [2] was 534 nM and the EC50 [3] was 5300 nM. For the same compound, the Ratio Ki [4] was 203 and the logD [5] was 2.7.

Work on `COc1cc2c(cc1OC)CN(CCCNC(=O)C1CCCc3c(OC)cccc31)CC2` (stereo not drawn) yielded a Ki [1] of 21.1 nM, a Ki [2] of 146 nM and an EC50 [3] of 2700 nM. It also gave a Ratio Ki [4] of 7 and a logD [5] of 3.21.

Work on `COc1cccc2c1CCCC2C(=O)NCCCN1CCN(C2CCCCC2)CC1` (stereo not drawn) yielded a Ki [1] of 16.5 nM, a Ki [2] of 35.1 nM and an EC50 [3] of 8600 nM. For the same compound, the Ratio Ki [4] was 2 and the logD [5] was 2.46.

Compound `O=C1c2ccccc2CCN1CCCN1CCN(C2CCCCC2)CC1` has a Ki [1] of 26.6 nM, a Ki [2] of 24.7 nM and an EC50 [3] of 20000 nM. The Ratio Ki [4] was 1 and the logD [5] was 1.49.
